Measurements published in ChEMBL document CHEMBL2086225, “Demethylwedelolactone derivatives inhibit invasive growth in vitro and lung metastasis of MDA-MB-231 breast cancer cells in nude mice” (Eur J Med Chem, 2012).
The source made the active and inactive calls.

Experiments:
MDA-MB-231 [1] = assay: Cytotoxicity against human MDA-MB-231 cells at 25 to 100 uM after 24 hrs by MTT assay; assay type: functional, cell-based
How it was run: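 Cells seeded at 5 × 10^4/well, grown 24 h in complete medium, exposed 0–100 µM for 24 h (control 0.2% DMSO). Medium replaced, MTT added for 4 h, formazan dissolved in DMSO, absorbance read at 570 nm.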

MDA-MB-231 [2] = assay: Antimetastatic activity against human MDA-MB-231 cells assessed as inhibition of anchorage-independent colony formation after 21 days by inverted microscopy; assay type: functional, cell-based
How it was run: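 Cells pretreated 0–20 µM for 24 h, then 5 × 10^3 cells suspended in 0.33% agarose with 10% FBS over 0.5% agarose base layer; grown at 37 °C, 5% CO2. Colonies counted after 21 days under inverted microscope at 40×; 3 independent experiments, means ± SD.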

MDA-MB-231 [3] = assay: Antimetastatic activity against human MDA-MB-231 cells assessed as inhibition of wound closure activity up to 20 uM at 12 hrs by scratch motility assay; assay type: functional, cell-based
MDA-MB-231 [4] = assay: Antiinvasive activity against human MDA-MB-231 cells assessed as F-actin reorganization at 20 uM incubated 24 hrs post-serum starvation measured after 12 hrs by TRITC-conjugated phalloidin staining method; assay type: functional, cell-based
How it was run: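 Cells seeded, serum-starved (0.1%) overnight, then exposed for 12 h in DMEM with 10% FBS. Fixed in 4% paraformaldehyde 10 min, permeabilized with 0.1% Triton X-100 5 min, F-actin stained with TRITC-phalloidin (500 ng/ml) 1 h; imaged by fluorescence microscopy at 100×.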

[5] = biological target: Focal adhesion kinase 1 (Homo sapiens) (UniProt Q05397); assay: Inhibition of FAK phosphorylation in human MDA-MB-231 cells after 12 hrs by Western blot analysis; assay type: cell-based
Chain of Focal adhesion kinase 1 (Homo sapiens) (Q05397 2-1052 limits assumed): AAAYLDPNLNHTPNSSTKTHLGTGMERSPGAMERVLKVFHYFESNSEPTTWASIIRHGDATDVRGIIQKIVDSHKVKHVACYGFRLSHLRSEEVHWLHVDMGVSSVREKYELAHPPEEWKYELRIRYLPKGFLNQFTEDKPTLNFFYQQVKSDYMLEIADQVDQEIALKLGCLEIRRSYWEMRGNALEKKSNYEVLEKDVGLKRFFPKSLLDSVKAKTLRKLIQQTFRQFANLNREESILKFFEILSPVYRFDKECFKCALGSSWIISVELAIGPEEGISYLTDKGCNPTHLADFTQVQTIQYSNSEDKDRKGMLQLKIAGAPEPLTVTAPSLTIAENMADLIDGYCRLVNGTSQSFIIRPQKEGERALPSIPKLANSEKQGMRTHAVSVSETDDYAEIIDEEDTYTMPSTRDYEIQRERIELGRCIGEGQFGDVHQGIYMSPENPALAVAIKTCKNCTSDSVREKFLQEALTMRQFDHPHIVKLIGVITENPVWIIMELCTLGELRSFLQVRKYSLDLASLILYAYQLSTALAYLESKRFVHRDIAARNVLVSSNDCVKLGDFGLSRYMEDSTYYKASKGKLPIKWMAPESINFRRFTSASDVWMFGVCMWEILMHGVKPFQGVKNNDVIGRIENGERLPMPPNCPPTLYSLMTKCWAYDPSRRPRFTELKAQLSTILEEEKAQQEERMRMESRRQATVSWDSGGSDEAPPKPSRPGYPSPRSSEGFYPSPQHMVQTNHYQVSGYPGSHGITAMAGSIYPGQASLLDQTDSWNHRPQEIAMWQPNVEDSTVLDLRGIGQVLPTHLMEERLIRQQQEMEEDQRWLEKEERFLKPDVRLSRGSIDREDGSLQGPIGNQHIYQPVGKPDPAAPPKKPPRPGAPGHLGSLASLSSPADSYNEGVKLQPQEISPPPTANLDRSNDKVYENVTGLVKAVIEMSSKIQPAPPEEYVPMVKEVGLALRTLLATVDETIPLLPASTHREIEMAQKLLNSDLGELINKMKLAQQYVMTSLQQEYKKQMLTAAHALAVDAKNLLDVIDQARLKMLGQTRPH
How it was run: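 Cells exposed 0–20 µM for 12 h; lysates in RIPA buffer immunoblotted with phospho-FAK, total FAK and β-actin antibodies; HRP secondary, chemiluminescence, densitometry.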

MDA-MB-231 [6] = assay: Antiinvasive activity against human MDA-MB-231 cells pretreated for 12 hrs followed by compound-wash out measured after 12 hrs by Boyden chamber assay; assay type: functional, cell-based
How it was run: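 Cells pretreated 12 h, resuspended in serum-free medium (2 × 10^5 cells/ml) in upper chamber coated with Matrigel diluted 1:25; 10% FBS medium below. After 12 h, non-invaded cells removed; invaded cells methanol-fixed, Giemsa-stained, counted at 200× in 5 random fields per replicate (n = 4), averaged.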

MDA-MB-231 [7] = assay: Downregulation of MMP2 expression in human MDA-MB-231 cells at 5 to 20 uM after 12 hrs by Western blot analysis; assay type: functional, cell-based
How it was run: (§1)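 Cells exposed to 5, 10 or 20 µM for 12 h; lysed in RIPA buffer (pH 7.5) with protease/phosphatase inhibitors. 50–100 µg protein run on SDS-PAGE, transferred to nitrocellulose, probed with phospho-specific and total antibodies (β-actin loading control), HRP secondary, ECL detection, densitometry.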

MDA-MB-231 [8] = assay: Downregulation of MMP9 expression in human MDA-MB-231 cells at 0.5 to 1 uM after 12 hrs by Western blot analysis; assay type: functional, cell-based
MDA-MB-231 [9] = assay: Upregulation of TIMP1 expression in human MDA-MB-231 cells at 0.5 to 1 uM after 12 hrs by Western blot analysis; assay type: functional, cell-based
MDA-MB-231 [10] = assay: Upregulation of TIMP2 expression in human MDA-MB-231 cells at 1 to 3.5 uM after 12 hrs by Western blot analysis; assay type: functional, cell-based
[11] = biological target: T1, NF-kappa-B inhibitor alpha (Homo sapiens) (UniProt P25963); assay: Inhibition of IkappaBalpha phosphorylation in human MDA-MB-231 cells at 5 to 20 uM after 12 to 24 hrs by Western blot analysis; assay type: cell-based
T1 sequence (whole entry): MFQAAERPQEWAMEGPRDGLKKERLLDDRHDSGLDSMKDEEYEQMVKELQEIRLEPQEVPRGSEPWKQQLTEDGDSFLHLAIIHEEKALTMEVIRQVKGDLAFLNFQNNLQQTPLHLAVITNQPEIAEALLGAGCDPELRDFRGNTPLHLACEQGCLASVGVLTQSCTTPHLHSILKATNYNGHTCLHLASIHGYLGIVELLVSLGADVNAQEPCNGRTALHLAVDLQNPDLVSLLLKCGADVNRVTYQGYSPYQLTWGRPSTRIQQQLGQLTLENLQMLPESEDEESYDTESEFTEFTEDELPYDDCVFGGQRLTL

[12] = biological target: T1, NF-kappa-B inhibitor alpha (Homo sapiens); assay: Inhibition of IkappaBalpha phosphorylation in human MDA-MB-231 cells after 12 hrs by Western blot analysis; assay type: cell-based
How it was run: (§2)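 For the time course, cells exposed to 20 µM for various times; for dose response, 5, 10 or 20 µM for 12 h. Lysates immunoblotted with phospho-IκB-α and total IκB-α antibodies, HRP secondary, chemiluminescence detection, densitometry.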

[13] = biological target: Mitogen-activated protein kinase; ERK1/ERK2 (Homo sapiens) (UniProt P27361+P28482); assay: Inhibition of ERK 1/2 phosphorylation in human MDA-MB-231 cells at 5 to 20 uM after 12 hrs by Western blot analysis; assay type: cell-based; how it was run: as §1
Chain of Mitogen-activated protein kinase; ERK1/ERK2 (Homo sapiens) (P27361 whole entry, looked up): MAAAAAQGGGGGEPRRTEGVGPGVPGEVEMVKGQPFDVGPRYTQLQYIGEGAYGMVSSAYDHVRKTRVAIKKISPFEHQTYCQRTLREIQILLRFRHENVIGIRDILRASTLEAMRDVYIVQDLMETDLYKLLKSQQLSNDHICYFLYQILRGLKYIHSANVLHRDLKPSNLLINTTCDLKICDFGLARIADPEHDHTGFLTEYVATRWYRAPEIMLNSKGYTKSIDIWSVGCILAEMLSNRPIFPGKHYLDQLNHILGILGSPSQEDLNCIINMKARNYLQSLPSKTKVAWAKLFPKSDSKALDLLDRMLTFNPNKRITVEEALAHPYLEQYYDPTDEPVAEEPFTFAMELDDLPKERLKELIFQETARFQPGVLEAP
Chain of Mitogen-activated protein kinase; ERK1/ERK2 (Homo sapiens) (P28482 whole entry, looked up): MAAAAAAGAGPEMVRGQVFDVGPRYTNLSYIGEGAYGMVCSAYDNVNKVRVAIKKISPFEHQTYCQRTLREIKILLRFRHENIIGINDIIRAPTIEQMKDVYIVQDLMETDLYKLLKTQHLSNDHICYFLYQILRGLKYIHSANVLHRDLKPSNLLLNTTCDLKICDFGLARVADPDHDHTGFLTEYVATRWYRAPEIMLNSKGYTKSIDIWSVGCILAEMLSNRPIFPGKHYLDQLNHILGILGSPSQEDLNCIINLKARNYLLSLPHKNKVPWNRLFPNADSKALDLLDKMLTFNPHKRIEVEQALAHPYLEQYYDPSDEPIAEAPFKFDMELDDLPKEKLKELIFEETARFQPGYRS

SK-HEP1 = assay: Antiinvasive activity against human SKHEP1 cells; assay type: functional, cell-based
[14] = biological target: 72 kDa type IV collagenase (Homo sapiens) (UniProt P08253); assay: Inhibition of MMP2 in human MDA-MB-231 cells at 20 uM up to 12 hrs by gelatin-zymogrphy; assay type: cell-based
Chain of 72 kDa type IV collagenase (Homo sapiens) (P08253 110-660 limits assumed): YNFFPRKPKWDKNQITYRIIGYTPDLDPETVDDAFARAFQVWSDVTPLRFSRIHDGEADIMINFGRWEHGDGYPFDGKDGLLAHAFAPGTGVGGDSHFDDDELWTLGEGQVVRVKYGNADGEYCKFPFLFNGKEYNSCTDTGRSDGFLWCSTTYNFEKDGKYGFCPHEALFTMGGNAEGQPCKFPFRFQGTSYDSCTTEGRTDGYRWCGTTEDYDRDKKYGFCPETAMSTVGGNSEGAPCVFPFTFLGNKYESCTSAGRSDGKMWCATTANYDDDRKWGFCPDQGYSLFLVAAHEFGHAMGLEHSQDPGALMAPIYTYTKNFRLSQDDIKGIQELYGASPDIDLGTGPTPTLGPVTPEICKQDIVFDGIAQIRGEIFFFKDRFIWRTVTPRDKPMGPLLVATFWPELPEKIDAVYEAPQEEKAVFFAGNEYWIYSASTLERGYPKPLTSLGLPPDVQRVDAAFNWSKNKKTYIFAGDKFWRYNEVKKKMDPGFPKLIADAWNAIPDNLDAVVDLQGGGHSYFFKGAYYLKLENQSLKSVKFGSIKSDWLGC
How it was run: (§3)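 Cells seeded at 4 × 10^5 cells/ml overnight, exposed to 20 µM for 0–12 h. Conditioned media run on 8% SDS-PAGE containing 0.1% gelatin (150 V, 3 h), SDS removed with 2% Triton X-100 washes, gels incubated in 10 mM CaCl2, 40 mM Tris-HCl pH 8.0 for 16 h at 37 °C, Coomassie-stained.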

[15] = biological target: Matrix metalloproteinase-9 (Homo sapiens) (UniProt P14780); assay: Inhibition of MMP9 in human MDA-MB-231 cells at 20 uM up to 12 hrs by gelatin-zymogrphy; assay type: cell-based; how it was run: as §3
Chain of Matrix metalloproteinase-9 (Homo sapiens) (P14780 whole entry): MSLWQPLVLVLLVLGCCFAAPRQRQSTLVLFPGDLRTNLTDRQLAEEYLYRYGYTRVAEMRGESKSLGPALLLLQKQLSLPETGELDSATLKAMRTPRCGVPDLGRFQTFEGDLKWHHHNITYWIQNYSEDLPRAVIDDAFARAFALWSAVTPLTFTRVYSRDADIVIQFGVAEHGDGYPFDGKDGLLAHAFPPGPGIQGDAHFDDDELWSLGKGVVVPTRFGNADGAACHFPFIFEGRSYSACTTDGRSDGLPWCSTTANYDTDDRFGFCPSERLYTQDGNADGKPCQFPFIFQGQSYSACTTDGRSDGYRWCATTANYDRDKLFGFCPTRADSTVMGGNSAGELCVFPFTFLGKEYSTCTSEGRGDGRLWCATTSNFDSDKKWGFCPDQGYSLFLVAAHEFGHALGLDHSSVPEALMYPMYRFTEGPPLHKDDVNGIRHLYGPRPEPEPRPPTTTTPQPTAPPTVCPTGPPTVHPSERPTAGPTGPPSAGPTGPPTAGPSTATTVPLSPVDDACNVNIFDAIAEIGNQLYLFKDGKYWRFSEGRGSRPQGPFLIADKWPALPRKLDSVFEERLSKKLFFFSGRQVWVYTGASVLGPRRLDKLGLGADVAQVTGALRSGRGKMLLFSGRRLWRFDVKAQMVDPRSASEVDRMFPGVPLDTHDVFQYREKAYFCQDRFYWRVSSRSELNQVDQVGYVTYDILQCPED

MDA-MB-231 [16] = assay: Downregulation of MMP9 expression in human MDA-MB-231 cells at 0.1 to 0.9 uM after 12 hrs by Western blot analysis; assay type: functional, cell-based
MDA-MB-231 [17] = assay: Upregulation of TIMP1 expression in human MDA-MB-231 cells at 0.2 to 0.8 uM after 12 hrs by Western blot analysis; assay type: functional, cell-based
MDA-MB-231 [18] = assay: Upregulation of TIMP2 expression in human MDA-MB-231 cells at 1.1 to 3.6 uM after 12 hrs by Western blot analysis; assay type: functional, cell-based
[19] = biological target: T1, NF-kappa-B inhibitor alpha (Homo sapiens); assay: Inhibition of IkappaBalpha phosphorylation in human MDA-MB-231 cells at 5 to 20 uM after 3 to 24 hrs by Western blot analysis; assay type: cell-based; how it was run: as §2
MDA-MB-231 [20] = assay: Antiinvasive activity against human MDA-MB-231 cells xenografted in athymic nude BALB/c mouse assessed as decrease in lung size at 5 and 20 mg/kg, ip administered 3 times per week starting 1 week prior to xenografting measured after 5 weeks relative to control; assay type: functional, organism-based; parameters: dose 20 mg/kg
How it was run: (§4)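 Female six-week-old BALB/c-nu mice (n = 6/group) dosed i.p. 3 times/week for 5 weeks (100 µl vehicle, or PBS). After 1 week, 1 × 10^6 cells injected into tail vein. Mice euthanized 4 weeks post-injection; lungs photographed, weighed, and H&E/hematoxylin sections examined for tumor cells. Means ± SD; one-way ANOVA with Dunnett's test.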

MDA-MB-231 [21] = assay: Antiinvasive activity against human MDA-MB-231 cells xenografted in athymic nude BALB/c mouse assessed as decrease in lung weight at 5 and 20 mg/kg, ip administered 3 times per week starting 1 week prior to xenografting measured after 5 weeks relative to control; assay type: functional, organism-based; parameters: dose 20 mg/kg; how it was run: as §4
MDA-MB-231 [22] = assay: Antiinvasive activity against human MDA-MB-231 cells xenografted in athymic nude BALB/c mouse assessed as decrease in lung metastasis at 5 and 20 mg/kg, ip administered 3 times per week starting 1 week prior to xenografting measured after 5 weeks by hematoxylin-staining relative to control; assay type: functional, organism-based; parameters: dose 20 mg/kg; how it was run: as §4
MDA-MB-231 [23] = assay: Downregulation of MMP2 in human MDA-MB-231 cells at 50 uM by Western blot analysis; assay type: functional, cell-based
MDA-MB-231 [24] = assay: Downregulation of MMP9 in human MDA-MB-231 cells at 50 uM by Western blot analysis; assay type: functional, cell-based
MDA-MB-231 [25] = assay: Downregulation of MMP2 in human MDA-MB-231 cells at 10 uM by Western blot analysis; assay type: functional, cell-based
How it was run: (§5)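 MDA-MB-231 cells in DMEM with 10% FBS at 37 °C were treated for 12 h. Whole-cell lysates were made in RIPA buffer (pH 7.5) at 4 °C, then SDS-PAGE, nitrocellulose transfer, and immunoblotting for MMP-2 and MMP-9, with β-actin as loading control. Detection was by HRP secondary antibody and chemiluminescence. Relative band density was quantified by densitometry.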

MDA-MB-231 [26] = assay: Downregulation of MMP9 in human MDA-MB-231 cells at 10 uM by Western blot analysis; assay type: functional, cell-based; how it was run: as §5

COc1cc(O)c2c(c1)oc(=O)c1c3cc(O)c(O)cc3oc21
active: Activity (MDA-MB-231 [1]) | inhibition (MDA-MB-231 [2]) Dose-dependent effect | inhibition (MDA-MB-231 [3]) | Activity (MDA-MB-231 [4]) | inhibition [5] Dose-dependent effect | Activity (MDA-MB-231 [6]) Dose-dependent effect | Activity (MDA-MB-231 [7]) | Activity (MDA-MB-231 [8]) | Activity (MDA-MB-231 [9]) | Activity (MDA-MB-231 [10]) | inhibition [11] | inhibition [12] Dose-dependent effect | inhibition [13] | Activity (SK-HEP1)

O=c1oc2cc(O)cc(O)c2c2oc3cc(O)c(O)cc3c12
active: Activity (MDA-MB-231 [1]) | inhibition (MDA-MB-231 [2]) Dose-dependent effect | inhibition (MDA-MB-231 [3]) | Activity (MDA-MB-231 [4]) | inhibition [5] Dose-dependent effect | Activity (MDA-MB-231 [6]) Dose-dependent effect | inhibition [14] | inhibition [15] | Activity (MDA-MB-231 [7]) | Activity (MDA-MB-231 [16]) | Activity (MDA-MB-231 [17]) | Activity (MDA-MB-231 [18]) | inhibition [19] | inhibition [12] Dose-dependent effect | inhibition [13] | Activity (MDA-MB-231 [20]) | Activity (MDA-MB-231 [21]) | Activity (MDA-MB-231 [22]) | Activity (SK-HEP1)

COc1cccc(-c2cc(=O)c3ccccc3o2)c1N
active: Activity (MDA-MB-231 [23]) | Activity (MDA-MB-231 [24])

S=C(S)N1CCCC1
active: Activity (MDA-MB-231 [25]) | Activity (MDA-MB-231 [26])
